In ChEMBL document CHEMBL3112397, “Antitrypanosomal structure-activity-relationship study of synthetic cynaropicrin derivatives” (Bioorg Med Chem Lett, 2014) one finds IC50 and selectivity ratio data, which are given here for 8 molecules.

SMILES strings stand for the structures.

The term IC50 denotes the concentration needed to halve the response being measured. A lower IC50 goes with higher potency.

The test system of one data set is L6. Put plainly: Cytotoxicity against rat L6 cells after 70 hrs by alamar blue assay. Particulars: L6, 70 h. It is filed as cell-based. Summed up:
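Rat skeletal myoblasts (L6) were kept in RPMI 1640 with L-glutamine, 5.95 g/L HEPES, 2 g/L NaHCO3 and 10% FBS at 37 °C in 5% CO2, seeded at 4000 cells/well, then given fresh medium 24 h later with or without serial threefold drug dilutions. Podophyllotoxin served as reference. After 70 h, Alamar Blue was added for 2 h more and read at ex 536/em 588 nm. IC50 came from sigmoidal curves, ≥3 independent repeats.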
A general note: Alamar Blue is a resazurin reagent that responds to reducing activity.

Data set [1] can be described thus: Selectivity index, ratio of IC50 for rat L6 cells to IC50 for Trypanosoma brucei rhodesiense STIB 900. It is filed as toxicity, cell-based. Particulars: read-out: Ratio IC50. Summed up: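 SI was calculated as IC50 in L6 cells divided by IC50 against T. b. rhodesiense, with both values from the Alamar Blue assays.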
Data set [2] relates to Trypanosoma brucei rhodesiense. Put plainly: Antitrypanosomal activity against bloodstream form of Trypanosoma brucei rhodesiense STIB 900 after 70 hrs by alamar blue assay. Particulars: STIB 900, 70 h. Format: functional, organism-based. In a few lines:
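T. b. rhodesiense STIB 900 bloodstream forms were grown at 37 °C in humidified 5% CO2 in MEM with Earle's salts plus 0.2 mM 2-mercaptoethanol, 1 mM sodium pyruvate, 0.5 mM hypoxanthine and 15% heat-inactivated horse serum. Serial threefold dilutions were tested with Alamar Blue read-out (ex 536/em 588 nm). IC50 was taken from sigmoidal growth-inhibition curves over at least three independent repeats (mean ± SEM).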

For the molecule `C=C(COC(C)=O)C(=O)O[C@H]1CC(=C)[C@@H]2C[C@H](OC(C)=O)C(=C)[C@@H]2[C@H]2OC(=O)C(=C)[C@@H]21`, the IC50 in the data set with L6 came to 4940 nM; in data set [2], 2130 nM. Also, the selectivity ratio in data set [1] was 2.3.
The like results for `C=C(COC(C)=O)C(=O)O[C@H]1CC(=C)[C@@H]2C[C@H](O)C(=C)[C@@H]2[C@H]2OC(=O)C(=C)[C@@H]21` were, in that order, 6390 nM, 1860 nM and 3.4.
The like results for `C=C(C)C(=O)O[C@H]1CC(=C)[C@@H]2C[C@H](OCOC)C(=C)[C@@H]2[C@H]2OC(=O)C(=C)[C@@H]21` were, in that order, 300 nM, 340 nM and 0.9.
The like results for `C=C1C(=O)O[C@@H]2[C@H]3C(=C)[C@@H](OCOC)C[C@H]3C(=C)C[C@H](O)[C@@H]12` were, in that order, 860 nM, 2210 nM and 0.4.
For `C=C(COCOC)C(=O)O[C@H]1CC(=C)[C@@H]2C[C@H](OCOC)C(=C)[C@@H]2[C@H]2OC(=O)C(=C)[C@@H]21`, the results for the IC50 (in the data set with L6; in data set [2]) were 170 nM and 480 nM, respectively. Further, the selectivity ratio in data set [1] stood at 0.4.
Taken in the same sequence, the figures for `C=C(C)C(=O)O[C@H]1CC(=C)[C@@H]2C[C@H](O)C(=C)[C@@H]2[C@H]2OC(=O)C(=C)[C@@H]21` [AGUERIN B] were 330 nM, 170 nM and 1.9.
Take `C=C(CO)C(=O)O[C@H]1CC(=C)[C@@H]2C[C@H](O)C(=C)[C@@H]2[C@H]2OC(=O)C(=C)[C@@H]21` [CYNAROPICRIN]: the IC50 in the data set with L6 was found to be 2190 nM; in data set [2], 280 nM. Further, the selectivity ratio in data set [1] stood at 7.8.
Taken in the same sequence, the figures for `C=C1C(=O)O[C@@H]2[C@H]3C(=C)[C@@H](O)C[C@H]3C(=C)C[C@H](O)[C@@H]12` [DESACYLCYNAROPICRIN] were 4940 nM, 4920 nM and 1.
